ChEMBL document CHEMBL1153575, “Synthesis and in vitro anticancer activity of 2,4-azolidinedione-acetic acids derivatives” (2009)

Legend:
Format in all cases: functional
[1] = test system: NCI-H460; test: Cytotoxicity against human NCI-H460 cells assessed as cell growth at 100 uM after 48 hrs by sulforhodamine B assay; conditions: NCI-H460, 48 h, read-out: Activity
In short: (§1)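 Primary one-dose screen on a three-line panel (MCF7 breast, NCI-H460 lung, SF-268 CNS) at 10^-4 M. Cells were preincubated 24–48 h before a single addition of the agent, followed by 48 h incubation. Endpoint was SRB protein staining, reported as percent growth versus untreated controls.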

[2] = test system: MCF7; test: Cytotoxicity against human MCF7 cells assessed as cell growth at 100 uM after 48 hrs by sulforhodamine B assay; conditions: MCF7, 48 h, read-out: Activity; in short: as §1
[3] = test system: SF-268; test: Cytotoxicity against human SF268 cells assessed as cell growth at 100 uM after 48 hrs by sulforhodamine B assay; conditions: SF-268, 48 h, read-out: Activity; in short: as §1
[4] = test system: MDA-MB-231; test: Growth inhibition of human MDA-MB-231 cells after 48 hrs by sulforhodamine B assay; conditions: MDA-MB-231, 48 h; for TGI: read-out: pTGI (converted)
In short: (§2)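 Five-concentration assay in about 60 human tumour lines, using 10-fold dilutions from 10^-4 to 10^-8 M with 48 h continuous exposure and an SRB protein endpoint. Percent growth at each level comes from time-zero, untreated-control and treated absorbances. GI50 is 50% lower net protein increase than control. Values beyond the tested range are given as greater or less than the extreme concentration.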

[5] = Growth inhibition of human Hs 578T cells after 48 hrs by sulforhodamine B assay; conditions: for CC50: read-out: pLC50 (the source's name) (converted); for TGI: read-out: pTGI (converted); in short: as §2
[6] = test system: SR; test: Growth inhibition of human SR cells after 48 hrs by sulforhodamine B assay; conditions: for TGI: read-out: pTGI (converted); in short: as §2
[7] = test system: NCI-H23; test: Growth inhibition of human NCI-H23 cells after 48 hrs by sulforhodamine B assay; conditions: NCI-H23, 48 h; in short: as §2
[8] = test system: A498; test: Growth inhibition of human A498 cells after 48 hrs by sulforhodamine B assay; conditions: A498, 48 h; in short: as §2
[9] = test system: RPMI-8226; test: Cytotoxicity against human RPMI8226 cells assessed as cell growth at 10 uM after 48 hrs by sulforhodamine B assay; conditions: RPMI-8226, 48 h, read-out: Activity
In short: (§3)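 Single-dose primary screen at 10^-5 M (final) across a panel of about 60 human tumour cell lines. Cells were inoculated and preincubated 24–48 h, then the compound was added once and incubated a further 48 h. Protein was stained with sulforhodamine B and read spectrophotometrically. Percent growth is given relative to untreated control cells.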

[10] = test system: SR; test: Cytotoxicity against human SR cells assessed as cell growth at 10 uM after 48 hrs by sulforhodamine B assay; conditions: read-out: Activity; in short: as §3
[11] = test system: TK-10; test: Cytotoxicity against human TK10 cells assessed as cell growth at 10 uM after 48 hrs by sulforhodamine B assay; conditions: TK-10, 48 h, read-out: Activity; in short: as §3
[12] = test system: UO-31; test: Cytotoxicity against human UO31 cells assessed as cell growth at 10 uM after 48 hrs by sulforhodamine B assay; conditions: UO-31, 48 h, read-out: Activity; in short: as §3
[13] = test system: ACHN; test: Cytotoxicity against human ACHN cells assessed as cell growth at 10 uM after 48 hrs by sulforhodamine B assay; conditions: read-out: Activity; in short: as §3
[14] = Cytotoxicity against human IGROV cells assessed as cell growth at 10 uM after 48 hrs by sulforhodamine B assay; conditions: read-out: Activity; in short: as §3
[15] = test system: CCRF-CEM; test: Growth inhibition of human CCRF-CEM cells after 48 hrs by sulforhodamine B assay; in short: as §2
[16] = test system: MOLT-4; test: Growth inhibition of human MOLT4 cells after 48 hrs by sulforhodamine B assay; conditions: MOLT-4, 48 h; in short: as §2
[17] = test system: RPMI-8226; test: Growth inhibition of human RPMI8226 cells after 48 hrs by sulforhodamine B assay; conditions: RPMI-8226, 48 h; in short: as §2
[18] = test system: HOP-62; test: Growth inhibition of human HOP62 cells after 48 hrs by sulforhodamine B assay; conditions: HOP-62, 48 h; in short: as §2
[19] = test system: HOP-92; test: Growth inhibition of human HOP92 cells after 48 hrs by sulforhodamine B assay; conditions: HOP-92, 48 h; in short: as §2
[20] = test system: NCI-H226; test: Growth inhibition of human NCI-H226 cells after 48 hrs by sulforhodamine B assay; conditions: NCI-H226, 48 h; in short: as §2
[21] = test system: SN12C; test: Growth inhibition of human SN12C cells after 48 hrs by sulforhodamine B assay; in short: as §2
[22] = test system: HL-60(TB); test: Growth inhibition of human HL-60(TB) cells after 48 hrs by sulforhodamine B assay; conditions: HL-60, 48 h
In short: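 Cells inoculated and preincubated 24–48 h in microtiter plates, then exposed continuously for 48 h to five 10-fold dilutions from 10^-4 to 10^-8 M. End point by sulforhodamine B protein staining, read spectrophotometrically against untreated controls and time-zero absorbance. Percent growth computed per concentration; GI50 taken where [(Ti−Tz)/(C−Tz)]×100 = 50, expressed as log molar value.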

[23] = test system: SF-268; test: Growth inhibition of human SF268 cells after 48 hrs by sulforhodamine B assay; conditions: SF-268, 48 h; in short: as §2
[24] = test system: SF-539; test: Growth inhibition of human SF539 cells after 48 hrs by sulforhodamine B assay; conditions: SF-539, 48 h; in short: as §2
[25] = test system: SNB-; test: Growth inhibition of human SNB cells after 48 hrs by sulforhodamine B assay; in short: as §2
[26] = test system: U-251; test: Growth inhibition of human U251 cells after 48 hrs by sulforhodamine B assay; conditions: U-251, 48 h; in short: as §2
[27] = test system: LOX IMVI; test: Growth inhibition of human LOXIMVI cells after 48 hrs by sulforhodamine B assay; in short: as §2
[28] = test system: OVCAR-4; test: Growth inhibition of human OVCAR4 cells after 48 hrs by sulforhodamine B assay; conditions: OVCAR-4, 48 h; in short: as §2
[29] = test system: SK-OV-3; test: Growth inhibition of human SKOV3 cells after 48 hrs by sulforhodamine B assay; conditions: SK-OV-3, 48 h; in short: as §2
[30] = test system: TK-10; test: Growth inhibition of human TK10 cells after 48 hrs by sulforhodamine B assay; conditions: TK-10, 48 h; in short: as §2
[31] = test system: PC-3; test: Growth inhibition of human PC3 cells after 48 hrs by sulforhodamine B assay; conditions: PC-3, 48 h; in short: as §2
[32] = test system: OVCAR-5; test: Cytotoxicity against human OVCAR5 cells assessed as cell growth at 10 uM after 48 hrs by sulforhodamine B assay; conditions: OVCAR-5, 48 h, read-out: Activity; in short: as §3
[33] = test system: HCT-116; test: Cytotoxicity against human HCT116 cells assessed as cell growth at 10 uM after 48 hrs by sulforhodamine B assay; conditions: HCT-116, 48 h, read-out: Activity; in short: as §3
[34] = test system: CAKI-1; test: Cytotoxicity against human Caki1 cells assessed as cell growth at 10 uM after 48 hrs by sulforhodamine B assay; conditions: CAKI-1, 48 h, read-out: Activity; in short: as §3
[35] = read-out: pLC50 (the source's name) (converted)

For `O=C(CN1C(=O)N/C(=C\C=C\c2ccccc2)C1=O)Nc1ccc(Cl)cc1`, the growth at 100 µM [1] was 17%, the growth at 100 µM [2] was 7% and the growth at 100 µM [3] was 39%. It also gave a GI50 [4] of 26.3 µM, an LC50 [4] of over 100 µM and a TGI [4] of over 100 µM. The GI50 [5] was 21.9 µM, the CC50 [5] was over 100 µM and the TGI [5] was 52.5 µM. For the same molecule, the GI50 [6] was 33.9 µM, the LC50 [6] was over 100 µM and the TGI [6] was over 100 µM. The GI50 [7] was 31.6 µM, the LC50 [7] was over 100 µM and the TGI ([7]; read-out: pTGI (converted)) was over 100 µM. For the same molecule, the GI50 [8] was 17.8 µM, the CC50 [8, 35] was 77.6 µM and the TGI ([8]; read-out: pTGI (converted)) was 37.2 µM.

In the case of `O=C(CN1C(=O)N/C(=C\C=C\c2ccccc2)C1=O)Nc1ccccc1C(F)(F)F`, the growth at 10 µM [9] was 26.6%.

With `NS(=O)(=O)c1ccc(NC(=O)CC2NC(=O)NC2=O)cc1` (stereo not given) the growth at 10 µM [10] was 68.3%.

`O=C(CN1C(=O)S/C(=C\C=C\c2ccccc2)C1=O)Nc1ccccc1C(F)(F)F` showed a growth at 10 µM [11] of 62.5%.

Molecule `O=C(CN1C(=O)N/C(=C\c2ccccc2)C1=O)Nc1ccc(Cl)cc1` has a growth at 10 µM [12] of -83.1%, a growth at 10 µM [13] of 1.51% and a growth at 10 µM [14] of -3.51%.

For `O=C(CN1C(=O)N/C(=C\c2ccc(Cl)cc2)C1=O)Nc1ccc(Cl)cc1`, the GI50 [15] was 14.8 µM, the LC50 [15] was 67.6 µM and the TGI ([15]; read-out: pTGI (converted)) was 31.6 µM. The GI50 [16] was 11 µM, the CC50 [16, 35] was 72.4 µM and the TGI ([16]; read-out: pTGI (converted)) was 28.2 µM. It also gave a GI50 [17] of 20.9 µM, an LC50 [17] of over 100 µM and a TGI ([17]; read-out: pTGI (converted)) of 67.6 µM. The GI50 [18] was 15.1 µM, the LC50 [18] was over 100 µM and the TGI ([18]; read-out: pTGI (converted)) was 43.7 µM. The GI50 [19] was 17.4 µM, the LC50 [19] was over 100 µM and the TGI ([19]; read-out: pTGI (converted)) was 50.1 µM. It also gave a GI50 [20] of 15.8 µM, a CC50 [20, 35] of over 100 µM and a TGI ([20]; read-out: pTGI (converted)) of 44.7 µM. It also gave a GI50 [21] of 17 µM, an LC50 [21] of over 100 µM and a TGI ([21]; read-out: pTGI (converted)) of 47.9 µM. It also gave a GI50 [4] of 16.2 µM, an LC50 [4] of over 100 µM and a TGI [4] of 42.7 µM. The GI50 [5] was 10.7 µM, the CC50 [5] was over 100 µM and the TGI [5] was 38 µM. For the same molecule, the GI50 [22] was 19.5 µM, the CC50 [22, 35] was over 100 µM and the TGI ([22]; read-out: pTGI (converted)) was 46.8 µM. For the same molecule, the GI50 [6] was 7.08 µM, the LC50 [6] was over 100 µM and the TGI [6] was 67.6 µM. The GI50 [23] was 10.5 µM, the CC50 [23, 35] was 85.1 µM and the TGI ([23]; read-out: pTGI (converted)) was 29.5 µM. The GI50 [24] was 16.6 µM, the CC50 [24, 35] was 89.1 µM and the TGI ([24]; read-out: pTGI (converted)) was 38.9 µM. It also gave a GI50 [25] of 13.2 µM, a CC50 [25, 35] of over 100 µM and a TGI ([25]; read-out: pTGI (converted)) of 36.3 µM. For the same molecule, the GI50 [26] was 14.8 µM, the LC50 [26] was 60.3 µM and the TGI ([26]; read-out: pTGI (converted)) was 29.5 µM. The GI50 [27] was 15.5 µM, the CC50 [27, 35] was 66.1 µM and the TGI ([27]; read-out: pTGI (converted)) was 32.4 µM. The GI50 [28] was 13.2 µM, the CC50 [28, 35] was over 100 µM and the TGI ([28]; read-out: pTGI (converted)) was 64.6 µM. For the same molecule, the GI50 [29] was 19.5 µM, the LC50 [29] was over 100 µM and the TGI ([29]; read-out: pTGI (converted)) was 51.3 µM. The GI50 [30] was 17 µM, the CC50 [30, 35] was over 100 µM and the TGI ([30]; read-out: pTGI (converted)) was 42.7 µM. For the same molecule, the GI50 [31] was 18.6 µM, the CC50 [31, 35] was over 100 µM and the TGI ([31]; read-out: pTGI (converted)) was 46.8 µM.

`NS(=O)(=O)c1ccc(NC(=O)CN2C(=O)CNC2=O)cc1` showed a growth at 10 µM [12] of 26%.

`O=C(CN1C(=O)S/C(=C\c2ccc(Cl)cc2)C1=O)Nc1ccccc1C(F)(F)F` gave a growth at 10 µM [12] of 75.8%.

Molecule `CN(C)c1ccc(/C=C2\SC(=O)N(CC(=O)Nc3ccccc3C(F)(F)F)C2=O)cc1` has a growth at 10 µM [10] of 45.8%.

`COc1ccc(/C=C2\NC(=O)N(CC(=O)Nc3nccs3)C2=O)cc1` gave a growth at 10 µM [32] of 76.5%.

In the case of `CN(C)c1ccc(/C=C2\NC(=O)N(CC(=O)Nc3ccccc3C(F)(F)F)C2=O)cc1`, the growth at 10 µM [33] was 31%.

With `NS(=O)(=O)c1ccc(NC(=O)CC2SC(=O)NC2=O)cc1` (stereo not given) the growth at 10 µM [34] was 54.2%.
